The text below walks through data of ChEMBL document CHEMBL1138900, “2,5-diketopiperazines as potent, selective, and orally bioavailable oxytocin antagonists. 3. Synthesis, pharmacokinetics, and in vivo potency” (J Med Chem, 2006).

Broadly, the solubility is how much of the substance goes into solution per volume. Broadly, the bioavailability is dose-corrected exposure relative to a reference, in per cent. As a reminder, the AUC is the area under the concentration-time curve, a measure of exposure. The term pKi denotes the Ki on a negative log10 scale, so that one unit is a factor of ten. Usually clearance stands for a measure of how efficiently the substance is removed, as volume per time. For orientation: pIC50 means the negative decadic logarithm of the IC50, by convention in mol/L. Usually half-life stands for the time in which the quantity being followed falls by half.

pIC50, pKi: −log10 of the molar value. In brackets after ≈: the same amount, converted by molar mass.

Data set [1] is described as follows: Lipophilicity, log D by CHI method. Format: physicochemical. The following applies: read-out: Log D. Summed up:
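Lipophilicity determined by an HPLC-based method.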

Data set [2] can be described thus: Solubility of the compound. The format is physicochemical. Summed up:
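Aqueous solubility (mg mL⁻¹) measured by precipitation followed by HPLC.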

A short description of data set [3]: Oral bioavailability in rat. The following applies: in vivo. Format: ADME, organism-based.
Data set [4] in a line: AUC in rat. The format is ADME, organism-based. More on the design: concentration or dose not given beside the values. The conditions noted are these: plasma. Summed up:
(§1)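 Rat pharmacokinetics, n = 4; dosed at 5 mg/kg in 5% DMSO/95% PEG400. AUC in ng·h mL⁻¹, clearance in mL min⁻¹ kg⁻¹, half-life in h.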

Data set [5] deals with T1, Oxytocin receptor (Homo sapiens, UniProt P30559).
T1 sequence (P30559 whole entry): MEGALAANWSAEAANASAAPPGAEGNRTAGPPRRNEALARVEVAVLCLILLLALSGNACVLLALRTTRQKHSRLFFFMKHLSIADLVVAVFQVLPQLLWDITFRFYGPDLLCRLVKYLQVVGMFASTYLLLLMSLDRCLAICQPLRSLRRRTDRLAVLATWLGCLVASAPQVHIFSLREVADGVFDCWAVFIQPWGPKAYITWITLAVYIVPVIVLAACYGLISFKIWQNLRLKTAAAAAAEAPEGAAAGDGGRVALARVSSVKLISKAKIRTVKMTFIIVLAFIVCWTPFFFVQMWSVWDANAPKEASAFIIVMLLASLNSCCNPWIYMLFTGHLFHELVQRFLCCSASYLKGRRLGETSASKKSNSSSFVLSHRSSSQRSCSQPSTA
The data set can be described thus: Displacement of [3H]oxytocin from human OTR. In general terms: Loss of bound radioactivity is the signal in a displacement assay; it reports binding, not function.

Data set [6] is described as follows: Clearance in rat. Format: ADME, organism-based. The following applies: in vivo. Summed up:
as §1

Data set [7] is described as follows: AUC in dog. The format is ADME, organism-based, Canis lupus familiaris. Also noted: concentration or dose not given beside the values. The following applies: plasma. Summed up: (§2)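 Dog pharmacokinetics, n = 3; dosed at 0.6 mg/kg in 5% DMSO/95% PEG400. AUC reported as ng·h mL⁻¹ and clearance as mL min⁻¹ kg⁻¹.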
In the next data set the test system is Canis familiaris. Put plainly: (§3) Oral bioavailability in dog. The following applies: in vivo. Format: ADME, organism-based, Canis lupus familiaris.
A short description of data set [8]: Clearance in dog. Format: ADME, organism-based, Canis lupus familiaris. The following applies: in vivo. Summed up:
as §2

Another data set deals with Cytochrome P450 2C9 (Homo sapiens, UniProt P11712). The data set can be described thus: Inhibition of CYP450 2C9 transfected in human microsome. The format is ADME. Summed up: (§4)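 Recombinant human CYP isozymes, with reaction progress followed by fluorogenic substrates; DEF and 7-benzyloxyquinoline used as CYP3A4 substrates. Compounds dissolved at 1.65 mM in DMSO/methanol and serially diluted to give IC50 (μM). A positive control run for each isozyme.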
Sequence of Cytochrome P450 2C9 (P11712 whole entry): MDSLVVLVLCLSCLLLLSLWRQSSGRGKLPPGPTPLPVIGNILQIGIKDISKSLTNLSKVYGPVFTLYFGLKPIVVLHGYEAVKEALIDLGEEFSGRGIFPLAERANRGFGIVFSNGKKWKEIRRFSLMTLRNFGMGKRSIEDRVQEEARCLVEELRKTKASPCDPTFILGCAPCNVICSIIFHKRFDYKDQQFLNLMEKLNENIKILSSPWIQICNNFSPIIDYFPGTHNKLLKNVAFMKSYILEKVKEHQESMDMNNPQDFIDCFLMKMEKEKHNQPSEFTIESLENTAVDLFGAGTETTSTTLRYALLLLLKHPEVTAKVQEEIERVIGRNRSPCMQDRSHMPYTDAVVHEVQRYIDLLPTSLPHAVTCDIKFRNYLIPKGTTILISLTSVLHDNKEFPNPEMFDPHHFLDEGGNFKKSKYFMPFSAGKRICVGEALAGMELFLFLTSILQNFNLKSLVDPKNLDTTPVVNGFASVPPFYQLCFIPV

For a further data set, the target named is Vasopressin V2 receptor (Homo sapiens, UniProt P30518). The data set can be described thus: Displacement of vasopressin from human V2R.
Sequence of Vasopressin V2 receptor (P30518 whole entry): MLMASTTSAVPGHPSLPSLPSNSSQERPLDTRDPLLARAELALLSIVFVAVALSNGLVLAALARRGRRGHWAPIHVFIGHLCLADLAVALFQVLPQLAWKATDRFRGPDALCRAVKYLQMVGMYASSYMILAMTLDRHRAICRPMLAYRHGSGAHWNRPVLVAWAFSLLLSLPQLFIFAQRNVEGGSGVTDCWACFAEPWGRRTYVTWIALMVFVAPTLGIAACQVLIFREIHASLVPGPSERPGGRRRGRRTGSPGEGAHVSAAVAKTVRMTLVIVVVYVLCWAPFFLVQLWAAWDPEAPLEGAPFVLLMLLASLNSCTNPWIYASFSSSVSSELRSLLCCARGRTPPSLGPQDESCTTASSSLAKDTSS
In the next data set the target is Cytochrome P450 2C19 (Homo sapiens, UniProt P33261). Put plainly: Inhibition of CYP450 2C19 transfected in human microsome. Format: ADME. Summed up:
as §4

The nature of data set [9]: Half life in dog. The format is ADME, organism-based, Canis lupus familiaris. The following applies: in vivo.
The target of the next data set is T2, Vasopressin V1b receptor (Homo sapiens, UniProt P47901).
T2 sequence (P47901 whole entry): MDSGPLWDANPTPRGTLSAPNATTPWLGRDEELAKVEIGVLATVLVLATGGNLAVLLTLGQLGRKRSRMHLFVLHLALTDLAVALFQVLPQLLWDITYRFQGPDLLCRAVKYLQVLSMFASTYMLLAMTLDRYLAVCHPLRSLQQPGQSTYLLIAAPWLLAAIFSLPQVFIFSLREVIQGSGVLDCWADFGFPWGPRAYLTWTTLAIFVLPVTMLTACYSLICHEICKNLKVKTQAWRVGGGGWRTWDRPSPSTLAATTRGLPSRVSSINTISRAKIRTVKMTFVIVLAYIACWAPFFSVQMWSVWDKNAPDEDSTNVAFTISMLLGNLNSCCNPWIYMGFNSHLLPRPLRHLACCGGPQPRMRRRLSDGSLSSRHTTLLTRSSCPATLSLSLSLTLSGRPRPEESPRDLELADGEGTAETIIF
Put plainly: Displacement of vasopressin from human V1bR.

For data set [10], the target named is T3, Cytochrome P450 3A4 (Homo sapiens, UniProt P08684). The data set can be described thus: Inhibition of CYP450 3A4 transfected in human microsome using PPR fluorogenic substrate. The format is ADME, microsomes.
T3 sequence (P08684 whole entry): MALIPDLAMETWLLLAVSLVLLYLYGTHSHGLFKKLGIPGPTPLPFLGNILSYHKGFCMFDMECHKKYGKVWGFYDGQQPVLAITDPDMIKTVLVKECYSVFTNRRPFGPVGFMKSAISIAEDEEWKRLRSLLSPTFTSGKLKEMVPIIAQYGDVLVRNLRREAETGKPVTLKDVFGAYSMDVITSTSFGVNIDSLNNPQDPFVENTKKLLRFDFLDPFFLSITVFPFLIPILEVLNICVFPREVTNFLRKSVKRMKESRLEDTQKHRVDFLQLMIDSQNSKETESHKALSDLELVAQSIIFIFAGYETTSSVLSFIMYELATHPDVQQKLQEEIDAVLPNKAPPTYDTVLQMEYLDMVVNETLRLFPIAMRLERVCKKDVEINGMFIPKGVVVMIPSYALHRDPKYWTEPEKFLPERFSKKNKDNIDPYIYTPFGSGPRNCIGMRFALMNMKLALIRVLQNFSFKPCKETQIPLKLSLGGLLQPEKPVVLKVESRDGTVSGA
The target in data set [11] is T1, Oxytocin receptor. The data set can be described thus: Antagonist activity against human OTR expressed in CHO cells measured as calcium influx by FLIPR assay. The format is functional, cell-based.
For another data set, the target named is T4, Cytochrome P450 1A2 (Homo sapiens, UniProt P05177).
T4 sequence (P05177 whole entry): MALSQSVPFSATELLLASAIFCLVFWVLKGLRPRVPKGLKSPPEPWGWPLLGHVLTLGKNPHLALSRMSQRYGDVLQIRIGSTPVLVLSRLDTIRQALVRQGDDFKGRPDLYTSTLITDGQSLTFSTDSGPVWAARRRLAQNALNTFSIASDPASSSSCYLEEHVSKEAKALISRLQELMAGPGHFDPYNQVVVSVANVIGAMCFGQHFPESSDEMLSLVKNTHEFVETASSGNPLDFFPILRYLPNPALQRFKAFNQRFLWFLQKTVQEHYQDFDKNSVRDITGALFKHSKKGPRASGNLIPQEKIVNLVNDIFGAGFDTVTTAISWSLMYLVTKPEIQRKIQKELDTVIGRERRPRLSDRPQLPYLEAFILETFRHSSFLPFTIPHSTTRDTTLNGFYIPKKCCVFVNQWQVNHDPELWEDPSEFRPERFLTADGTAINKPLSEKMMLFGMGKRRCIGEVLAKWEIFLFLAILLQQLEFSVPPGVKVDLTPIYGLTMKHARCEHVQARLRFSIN
Put plainly: Inhibition of CYP450 1A2 transfected in human microsome. Format: ADME. Summed up:
as §4

Data set [12] can be described thus: Volume of distribution in rat. The format is ADME, organism-based. The following applies: in vivo, read-out: Vdss.
For another data set, the system named is Rattus norvegicus. The data set can be described thus: Reduction in oxytocin-induced uterine contraction in iv dosed anaesthetized rat. The format is functional, organism-based. Summed up: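 Anaesthetized rats; uterine contractions elicited by iv oxytocin at a standard dose of 0.3 ug/kg. Test compound then given iv in rising doses (0.1, 0.3, 1 mg/kg) and the fall in contractility recorded. Plasma IC50 taken as the plasma concentration giving 50% inhibition of the response to the standard oxytocin dose.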

For the next data set, the target named is Vasopressin V1a receptor (Homo sapiens, UniProt P37288). Put plainly: Displacement of vasopressin from human V1aR.
Sequence of Vasopressin V1a receptor (P37288 whole entry): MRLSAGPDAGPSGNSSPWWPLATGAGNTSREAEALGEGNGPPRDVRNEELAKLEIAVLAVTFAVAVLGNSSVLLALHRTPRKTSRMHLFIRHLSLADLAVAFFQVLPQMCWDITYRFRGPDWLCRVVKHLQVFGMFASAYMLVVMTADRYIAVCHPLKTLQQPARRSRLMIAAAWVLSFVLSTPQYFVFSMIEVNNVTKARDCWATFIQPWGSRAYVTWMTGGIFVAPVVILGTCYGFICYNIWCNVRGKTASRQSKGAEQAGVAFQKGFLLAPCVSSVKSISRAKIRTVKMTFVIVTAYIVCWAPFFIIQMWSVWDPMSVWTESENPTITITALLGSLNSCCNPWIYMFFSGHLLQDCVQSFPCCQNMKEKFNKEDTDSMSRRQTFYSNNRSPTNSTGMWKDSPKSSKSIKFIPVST
A short description of data set [13]: as §3. The following applies: in vivo. Format: ADME, organism-based, Canis lupus familiaris.
Data set [14] is described as follows: Half life in rat. The conditions noted are these: in vivo. Format: ADME, organism-based. Summed up: as §1
In data set [15] the target is T3, Cytochrome P450 3A4. Put plainly: Inhibition of CYP450 3A4 transfected in human microsome using DEF fluorogenic substrate. The format is ADME, microsomes. Summed up:
as §4

The target in the next data set is Cytochrome P450 2D6 (Homo sapiens, UniProt P10635). Put plainly: Inhibition of CYP450 2D6 transfected in human microsome using DEF fluorogenic substrate. The format is ADME, microsomes. Summed up:
as §4

In data set [16] the target is T5, Oxytocin receptor (Rattus norvegicus, UniProt P70536).
T5 sequence (P70536 whole entry): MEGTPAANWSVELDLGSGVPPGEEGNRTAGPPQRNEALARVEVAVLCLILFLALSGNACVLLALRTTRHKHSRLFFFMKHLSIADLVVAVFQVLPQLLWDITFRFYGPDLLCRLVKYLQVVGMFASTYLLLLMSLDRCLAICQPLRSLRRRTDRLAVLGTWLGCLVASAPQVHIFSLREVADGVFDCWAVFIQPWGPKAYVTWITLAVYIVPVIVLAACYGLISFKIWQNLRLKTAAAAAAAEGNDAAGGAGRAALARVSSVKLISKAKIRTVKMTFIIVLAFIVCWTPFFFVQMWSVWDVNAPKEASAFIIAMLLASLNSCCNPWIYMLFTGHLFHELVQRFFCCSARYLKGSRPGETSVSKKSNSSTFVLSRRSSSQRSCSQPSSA
The data set can be described thus: Displacement of [3H]oxytocin from rat OTR.

Data set [17] can be described thus: Volume of distribution in dog. Format: ADME, organism-based, Canis lupus familiaris. The following applies: in vivo, read-out: Vdss.

Sequence of Cytochrome P450 2C19 (P33261 whole entry): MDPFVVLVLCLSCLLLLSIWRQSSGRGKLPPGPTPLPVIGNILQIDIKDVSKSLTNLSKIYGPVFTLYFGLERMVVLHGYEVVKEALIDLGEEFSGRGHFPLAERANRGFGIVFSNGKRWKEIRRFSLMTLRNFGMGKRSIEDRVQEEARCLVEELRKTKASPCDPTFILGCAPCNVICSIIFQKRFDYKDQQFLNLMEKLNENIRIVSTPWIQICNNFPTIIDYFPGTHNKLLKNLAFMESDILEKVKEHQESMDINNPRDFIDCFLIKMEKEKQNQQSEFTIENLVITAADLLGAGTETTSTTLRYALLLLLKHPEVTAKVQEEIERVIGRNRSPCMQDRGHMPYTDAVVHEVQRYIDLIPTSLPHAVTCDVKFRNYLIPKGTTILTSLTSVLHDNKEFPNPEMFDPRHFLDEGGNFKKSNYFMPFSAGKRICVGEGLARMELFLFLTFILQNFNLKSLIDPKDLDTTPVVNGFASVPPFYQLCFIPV
Sequence of Cytochrome P450 2D6 (P10635 whole entry): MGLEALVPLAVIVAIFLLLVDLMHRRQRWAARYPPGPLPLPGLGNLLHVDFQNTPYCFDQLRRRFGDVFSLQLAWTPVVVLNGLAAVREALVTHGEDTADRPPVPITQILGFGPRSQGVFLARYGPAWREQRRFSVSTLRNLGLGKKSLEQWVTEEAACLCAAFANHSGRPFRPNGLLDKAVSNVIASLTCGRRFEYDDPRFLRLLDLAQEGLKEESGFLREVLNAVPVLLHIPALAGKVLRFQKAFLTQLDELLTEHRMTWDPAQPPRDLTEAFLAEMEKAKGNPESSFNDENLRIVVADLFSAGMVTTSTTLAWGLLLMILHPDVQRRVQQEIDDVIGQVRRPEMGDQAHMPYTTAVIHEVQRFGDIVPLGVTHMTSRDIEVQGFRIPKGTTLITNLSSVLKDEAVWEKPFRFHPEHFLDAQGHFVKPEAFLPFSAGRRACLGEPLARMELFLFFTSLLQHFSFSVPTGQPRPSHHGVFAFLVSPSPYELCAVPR

In the case of `CC(C)C[C@@H]1C(=O)N[C@H](C2Cc3ccccc3C2)C(=O)N1[C@@H](C(=O)NC(C)C)c1ccc(F)cc1F`, the chromatographic logD in data set [1] came out at 3.4. In data set [2], this compound yielded a solubility of 8 µg/mL (≈ 16.1 µM). Also, the bioavailability in [3] was found to be 46%. Moreover, the AUC came to 2880 ng·h/mL in data set [4] and 174 ng·h/mL in data set [7]. Besides, the pKi on Oxytocin receptor [5] is 8.90. The clearance in data set [6] amounted to 36 mL/min/kg; in data set [8], 11 mL/min/kg. Moreover, the F with Canis familiaris was 13%.
As for `CC(C)C[C@@H]1C(=O)N[C@H](C2Cc3ccccc3C2)C(=O)N1[C@@H](C(=O)NC(C)C)c1ccc2occc2c1`, the pIC50 against Cytochrome P450 2C9 is 5.46; at Cytochrome P450 2C19, < 4.00; against Cytochrome P450 3A4 [10] it was 5.37; on Cytochrome P450 1A2, 4.14; at Cytochrome P450 3A4 [15], 5.60; at Cytochrome P450 2D6, 4.21. Moreover, the negative logarithm of the Ki (pKi) is 5.30 on Vasopressin V2 receptor; < 5.20 on Vasopressin V1b receptor; 8.40 on Oxytocin receptor [11]; 9.00 on Oxytocin receptor [5]; < 5.20 at Vasopressin V1a receptor; 7.20 at Oxytocin receptor [16]. The values for the bioavailability in [3] and in [13] were 68% and 95%, respectively. Besides, the half-life is 2.4 h in data set [9] and 2 h in [14]. The Vd in data set [12] came to 1.4 L/kg; in data set [17], 0.9 L/kg. Also, the Activity in the data set on Rattus norvegicus came to 5.4 mg/kg. For the same compound, the clearance in [6] came to 9 mL/min/kg; in data set [8], 6 mL/min/kg.
Take `CC(C)C[C@@H]1C(=O)N[C@H](C2Cc3ccccc3C2)C(=O)N1[C@@H](C(=O)N(C)CCO)c1ccc(F)cc1F`: the chromatographic logD in data set [1] is 2.8. This compound also returned a solubility in [2] of 159 µg/mL (≈ 310 µM). The bioavailability in data set [3] stood at 55%; in data set [13], 14%. Further, the AUC is 2350 ng·h/mL in data set [4] and 200 ng·h/mL in data set [7]. This compound gave a pKi on Oxytocin receptor [5] of 9.90. The clearance in [6] came out at 19 mL/min/kg; in data set [8] it was 6 mL/min/kg.
Take `CC(C)C[C@@H]1C(=O)N[C@H](C2Cc3ccccc3C2)C(=O)N1[C@@H](C(=O)N1CCOCC1)c1ccc(F)cc1F`: the chromatographic logD in [1] turned out to be 3.2. Further, the bioavailability in data set [3] was determined as 41%; in [13] it was 7%. For the same compound, the AUC in [4] is 2150 ng·h/mL; in [7] it was 100 ng·h/mL. Further, the negative logarithm of the Ki (pKi) on Oxytocin receptor [5] was 8.90. In addition, the clearance was found to be 16 mL/min/kg in [6] and 8 mL/min/kg in [8].
